Test results: article PMC2646813 (Journal of biomolecular screening, 2008)
Where a name gives a salt, the structure may show the parent alone. Read-outs that look alike come from different tables or passages of the source.

How the values were obtained:
PPARαΔAB [1] = biological target: T1, PPARαΔAB (Mus musculus, UniProt P23204); format: binding, murine
T1 sequence (P23204 101-468 limits assumed): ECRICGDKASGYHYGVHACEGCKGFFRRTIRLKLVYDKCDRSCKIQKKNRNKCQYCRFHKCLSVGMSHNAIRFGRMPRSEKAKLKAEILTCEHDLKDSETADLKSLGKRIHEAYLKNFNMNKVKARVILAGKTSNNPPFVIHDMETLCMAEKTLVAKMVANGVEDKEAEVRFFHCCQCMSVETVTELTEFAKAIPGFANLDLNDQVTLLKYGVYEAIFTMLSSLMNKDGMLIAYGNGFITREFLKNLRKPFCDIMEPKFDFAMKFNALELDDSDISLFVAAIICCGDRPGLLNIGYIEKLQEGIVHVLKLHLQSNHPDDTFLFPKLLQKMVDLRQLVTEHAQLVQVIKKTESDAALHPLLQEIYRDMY
Summary of the method: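 Intrinsic aromatic fluorescence quenching. 0.1 μM murine PPARαΔAB in 20 mM glucose in PBS titrated with test compound. Excitation 280 nm, emission 300–380 nm. Corrected for buffer, compound fluorescence and solvent. Kd calculated from maximal intensities, with double-reciprocal plots. Mean ± SEM, n = 3–4.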

PPARαΔAB [2] = biological target: T1, PPARαΔAB; experiment: Primary drug-screening assay: restoration of BODIPY-C16-CoA; format: binding, murine; conditions: 20 mM glucose; for Recovery (ability to restore acyl-CoA binding): compound 1.25 μM, 10 nM BODIPY-C16-CoA, 200 nM PPARαΔAB
PPARα-RXRα heterodimers = biological target: T2, PPARα-RXRα heterodimers (Mus musculus, UniProt P23204); experiment: Transactivation assay, acyl-CoA oxidase reporter; format: cell-based
T2 sequence (P23204 1-468): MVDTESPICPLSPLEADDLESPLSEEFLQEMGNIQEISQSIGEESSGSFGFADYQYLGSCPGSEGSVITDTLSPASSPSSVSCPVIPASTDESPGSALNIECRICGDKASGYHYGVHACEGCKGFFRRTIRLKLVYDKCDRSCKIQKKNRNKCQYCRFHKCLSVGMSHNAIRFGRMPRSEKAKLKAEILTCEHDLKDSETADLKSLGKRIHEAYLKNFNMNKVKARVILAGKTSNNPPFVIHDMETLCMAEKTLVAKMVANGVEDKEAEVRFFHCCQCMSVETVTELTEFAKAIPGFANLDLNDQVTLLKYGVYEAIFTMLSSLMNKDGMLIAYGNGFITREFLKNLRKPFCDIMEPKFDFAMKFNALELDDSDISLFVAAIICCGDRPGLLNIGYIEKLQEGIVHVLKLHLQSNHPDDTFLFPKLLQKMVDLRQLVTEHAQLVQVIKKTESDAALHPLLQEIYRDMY
T2 sequence (P28700 1-467 partner): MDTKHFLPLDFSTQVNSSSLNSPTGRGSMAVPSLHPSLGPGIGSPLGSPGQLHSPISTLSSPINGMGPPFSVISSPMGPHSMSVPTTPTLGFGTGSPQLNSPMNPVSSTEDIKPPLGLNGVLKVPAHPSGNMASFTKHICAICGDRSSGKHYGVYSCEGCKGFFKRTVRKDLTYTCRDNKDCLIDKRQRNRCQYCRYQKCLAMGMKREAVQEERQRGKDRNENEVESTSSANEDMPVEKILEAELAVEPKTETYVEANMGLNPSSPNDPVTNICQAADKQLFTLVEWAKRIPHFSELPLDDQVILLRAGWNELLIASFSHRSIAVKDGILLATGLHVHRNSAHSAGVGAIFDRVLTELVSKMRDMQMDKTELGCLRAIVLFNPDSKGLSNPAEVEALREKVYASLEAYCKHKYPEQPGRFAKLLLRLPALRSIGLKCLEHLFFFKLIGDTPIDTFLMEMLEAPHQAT
Summary of the method: (§1)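 COS-7 cells in 24-well plates transfected with 0.4 μg full-length pSG5-PPARα, alone or with pSG5-mRXRα; 0.4 μg PPRE3-TK-LUC reporter; 0.04 μg pRL-CMV. Then serum-free, glucose-free DMEM for 2 h. Compound (10 μM) added at 0 or 20 mM glucose, ±10 μM clofibrate, for 24 h. Firefly luciferase normalized to Renilla. Results given as percentage of clofibrate-induced PPARα activity, or percentage change from no-compound control; mean ± SEM, n = 3.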

PPARα = biological target: T3, PPARα (Mus musculus, UniProt P23204); experiment: Transactivation assay, acyl-CoA oxidase reporter; format: cell-based; conditions: for Effect on clofibrate-induced PPARα transactivation: absence of glucose (Fig. 2D open bars); for Increase of PPARα transactivation (percentage change from no-compound control): basal, absence of glucose (Fig. 2C open bars)
T3 sequence (P23204 1-468): T2 sequence (P23204 1-468)
Summary of the method: as §1

PPARαΔAB [3] = biological target: T1, PPARαΔAB; experiment: Circular dichroism, PPARα secondary structure; set-up: species or system murine; conditions: 20 mM glucose, 0.8 μM PPARαΔAB; mean ± SEM (n = 4)
Summary of the method: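 Murine PPARαΔAB (N-terminal truncation), expressed in E. coli BL21(DE3)pLysS and purified, at 0.8 μM with 0 or 20 mM glucose. Ten CD scans averaged per spectrum. Secondary structure fractions estimated by SELCON3, CDSSTR and CONTIN/LL. Mean ± SEM, n = 4; Student's t-test.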

PPARαΔAB [4] = biological target: T1, PPARαΔAB; experiment: PPARα binding assays to BODIPY-C16 fatty acid or fatty acyl-CoA; set-up: species or system murine; conditions: high glucose (20 mM)
Summary of the method: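 50 nM BODIPY-C16 or BODIPY-C16-CoA prebound to 100 nM murine PPARαΔAB, then titrated with glucose. Excitation 460 nm, emission 490–540 nm. Background-corrected maximal intensities expressed as percentage change in binding versus the no-glucose control.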

[5] = compound 10 μM, 10 μM clofibrate, 20 mM glucose (Fig. 2F)
[6] = read-out: Kd (binding affinity of PPARα for each compound), 0.1 μM PPARαΔAB in 20 mM glucose in PBS, mean ± SEM (n = 3–4)
[7] = compound 10 μM, 10 μM clofibrate

Row | Kd (PPARαΔAB [1]) | Recovery (ability to restore acyl-CoA binding) (PPARαΔAB [2]) | Effect on clofibrate-induced PPARα-RXRα activity (PPARα-RXRα heterodimers; [5]) | SMILES | other results
1 | 26.3 ± 3.2 nM | 82.0% | significantly decreased | CCCC1O[C@@H]2C[C@H]3[C@@H]4CCC5=CC(=O)C=C[C@]5(C)[C@H]4[C@@H](O)C[C@]3(C)[C@]2(C(=O)CO)O1 (stereo partly drawn) [Budesonide] | 
2 |  | 85.5% |  | NCCCC(=O)O [g-aminobutyric acid] | Kd (PPARαΔAB [1]; [6]): 29.5 ± 4.1 nM
3 | 25.8 ± 6 nM | 83.1% |  | NC(=O)c1ccccc1O [Salicylamide] | 
4 | 31.4 ± 3.6 nM | 73.9% |  | c1ccc(CC2=NCCN2)cc1 [Tolazoline hydrochloride] | 
5 | 21.9 ± 1.8 nM | 62.3% | significantly decreased | CC(=O)O[C@@H]1C[C@H]2C(C)(C)C(=O)C=C[C@]2(C)[C@H]2CC[C@@]3(C)[C@H](c4ccoc4)OC(=O)[C@H]4O[C@]43[C@@]21C [Gedunin] | Effect on clofibrate-induced PPARα transactivation (PPARα; [7]): decreases; Effect on basal PPARα activity (PPARα; compound 10 μM, with or without glucose (Fig. 2C)): significantly reduced; Effect on clofibrate-induced PPARα-RXRα activity (PPARα-RXRα heterodimers; compound 10 μM, 10 μM clofibrate, absence of glucose (Fig. 2F)): significantly affected activity; Effect on basal PPARα-RXRα heterodimer activity (PPARα-RXRα heterodimers; compound 10 μM, with or without glucose (Fig. 2E)): decreased activity
6 | 35.1 ± 3.7 nM | 97.1% | significantly decreased | Cc1ccc(C(=O)c2ccc(CC(=O)O)n2C)cc1 [Tolmetin sodium, reference compound] | Increase of PPARα transactivation (percentage change from no-compound control) (PPARα; compound 10 μM): ≥ 50%
7 | 26.3 ± 2.8 nM | 64.7% |  | CCOC(=O)[C@H](CCc1ccccc1)N[C@@H](C)C(=O)N1CCC[C@H]1C(=O)O [Enalapril maleate] | 
8 |  |  |  | COc1cccc(OC)c1C(=O)N[C@@H]1C(=O)N2[C@@H]1SC(C)(C)[C@@H]2C(=O)O [methicillin sodium] | Direct binding to PPARα (change of intrinsic fluorescence) (PPARαΔAB [1]; 20 mM glucose): no binding
9 |  | 63.8% |  | CC(=O)N[C@@H]1[C@@H](O)[C@H](O)[C@@H](CO)O[C@@H]1O [Acetylglucosamine] | Increase of PPARα transactivation (percentage change from no-compound control) (PPARα; compound 10 μM): ≥ 50%; Kd (PPARαΔAB [1]; [6]): 33.3 ± 3 nM
10 | 28.4 ± 2.3 nM | 68.6% | significantly decreased | NC(=O)c1cnccn1 [Pyrazinamide] | 
11 |  | 67.5% | significantly decreased | CN=C(N)NCCC[C@H](N)C(=O)O.Cl [Targinine hydrochloride, reference compound] | Increase of PPARα transactivation (percentage change from no-compound control) (PPARα; compound 10 μM): ≥ 50%; Kd (PPARαΔAB [1]; [6]): 33.5 ± 3.5 nM
12 | 22.5 ± 2 nM | 81.3% |  | O=C1NS(=O)(=O)c2ccccc21 [Saccharin] | Effect on clofibrate-induced PPARα transactivation (PPARα; [7]): significant increases
13 |  |  |  | OC[C@H]1OC(O)[C@H](O)[C@@H](O)[C@@H]1O (stereo partly drawn) [glucose] | Increase of transactivation by glucose over clofibrate alone (PPARα; 10 μM clofibrate, 20 mM glucose, PPARα alone (Fig. 2B)): 3- to 4 fold; Effect of glucose on basal transactivation (PPARα; 20 mM glucose, no other ligand, PPARα alone (Fig. 2A)): no significant effect; Turns (PPARαΔAB [3]): 20.2 ± 0.7%; Unordered (PPARαΔAB [3]): 30.7 ± 0.8 %; α-Helices Distorted, Hd (PPARαΔAB [3]): 10.8 ± 0.3 %; α-Helices Regular, Hr (PPARαΔAB [3]): 14.3 ± 0.3 %; β-Sheets Distorted, Sd (PPARαΔAB [3]): 8.8 ± 0.5 %; β-Sheets Regular, Sr (PPARαΔAB [3]): 14.4 ± 1.2 %; Effect of glucose on BODIPY-C16 (fatty acid) binding to PPARα (PPARαΔAB [4]; 50 nM BODIPY-C16, 100 nM PPARαΔAB (Fig. 1D)): not affected; Effect of glucose on BODIPY-C16-CoA binding to PPARα (PPARαΔAB [4]; 50 nM BODIPY-C16-CoA, 100 nM PPARαΔAB (Fig. 1C, 1D)): significantly decreased; Decrease in BODIPY-C16-CoA fluorescence intensity (PPARαΔAB [2]; plate assay controls): ~ 30%; Increase of transactivation by glucose over clofibrate alone (PPARα-RXRα heterodimers; 10 μM clofibrate, 20 mM glucose, PPARα-RXRα heterodimers (Fig. 2B)): 3- to 4 fold; Effect of glucose on basal transactivation (PPARα-RXRα heterodimers; 20 mM glucose, no other ligand (Fig. 2A)): increased activity

Row | SMILES | Kd (PPARαΔAB [1]) | Recovery (ability to restore acyl-CoA binding) (PPARαΔAB [2]) | Effect on clofibrate-induced PPARα-RXRα activity (PPARα-RXRα heterodimers; [5]) | other results
14 | CN1[C@@H]2CC[C@H]1C[C@@H](OC(=O)[C@H](CO)c1ccccc1)C2 [Hyoscyamine] | 14.8 ± 2.8 nM | 86.4% |  | 
